# Measles CPE: protection of cells from measles virus | Measles virus-infected cells, CPE protection, absorbance | protection (pct of control), % at 4 µM | 1.5% of 140,000 active | AID 841; in the data active = protection mostly above about 24%, no sharp cut-off; inactive = mostly below about 26%
# NPY-Y1 antag: NPY-Y1 (human) receptor antagonism. P25929. HEK293-CNG Y1 cells, membrane potential fluorescence; NPY at EC95, then isoproterenol. inhibition, % at 3.6 µM. 1% of 200,000 active. AID 1040;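 active = inhibition above the campaign mean inhibition of all tested compounds plus 3 SD, cut at about 20% in these data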;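 also: 0% = DMSO wells given NPY plus isoproterenol and 100% = isoproterenol alone without NPY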
#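 material = HEK293 cells with Y1 receptor plus CNG channel | also added = NPY 25 nM then isoproterenol 1 µM plus Ro 20-1724 25 µM | schedule = dye 3 h, compound 60 min room temperature, stimulation 45 min | measured by = membrane potential fluorescence | benchmarks = high control isoproterenol alone, low control NPY with isoproterenol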
# NPY2 pot ag: human NPY-Y2 potentiation or agonism, primary screen; cells expressing NPY-Y2, potentiator/agonist read-out; activation, % at 3.6 µM; 0.45% of 220,000 active; in the data active = activation above about 27%;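 also: cells stimulated with NPY near EC25 plus isoproterenol at EC100; 0% = vehicle plus submaximal agonist and 100% = vehicle plus saturating agonist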
# Target sequence (P49146 whole entry, looked up): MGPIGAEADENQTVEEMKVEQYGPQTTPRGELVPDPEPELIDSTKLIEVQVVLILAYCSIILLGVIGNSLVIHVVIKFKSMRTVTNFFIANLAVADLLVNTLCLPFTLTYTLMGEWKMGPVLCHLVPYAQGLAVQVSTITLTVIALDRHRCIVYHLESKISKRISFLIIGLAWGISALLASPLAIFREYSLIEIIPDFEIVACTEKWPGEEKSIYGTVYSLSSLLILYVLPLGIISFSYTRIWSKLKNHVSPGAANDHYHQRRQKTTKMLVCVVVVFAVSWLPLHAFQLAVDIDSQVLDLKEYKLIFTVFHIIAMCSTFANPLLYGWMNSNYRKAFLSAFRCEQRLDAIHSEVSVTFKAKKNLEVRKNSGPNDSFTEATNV
# NPY-Y1 PAM-ag: potentiates or activates human NPY-Y1 receptor | AID 1304 | P25929 | activation, % at 3.6 µM | NPY-Y1 expressing cells, potentiator/agonist activation | 0.37% of 220,000 active; in the data active = activation above about 33%, passing the limit was not always enough;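 also: cells stimulated with NPY at EC10 then isoproterenol at EC100; 0% = low agonist plus stimulus and 100% = saturating agonist plus stimulus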
# Mdm2 ligase inh: Mdm2 E3 ligase (human) inhibition | cell-based MDM2 ubiquitination luciferase reporter, 2 h; 0 = plate control, 100 = twice control, blank-subtracted | signal enhancement, % at 5 µM | 0.11% of 210,000 active | AID 1230;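 active = signal enhancement of 30% or more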;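 also: luminescence tracks abundance of the self-degrading MDM2-luciferase fusion protein; higher signal means inhibition of MDM2 E3 ligase activity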
#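 Assay system: stable mammalian line carrying autodegrading MDM2–luciferase fusion reporter; Input: 2000 cells in each well; Compound dosing: single-point 5 µM; Schedule: 2 h compound exposure at 37 °C; Signal: SteadyLite luciferase luminescence after 15 min room-temperature reagent incubation; Evaluation: % luminescence enhancement versus blank-corrected plate control mean; Benchmarks: plate controls and plate blanks.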
# NPY Y2 blocker: NPY-Y2 (human) receptor antagonism. P49146. NPY-Y2 expressing cells, antagonist mode. inhibition, % at 2.7 µM. 0.99% of 140,000 active. AID 793; in the data active = inhibition above about 17%;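 also: 0% = vehicle with agonist challenge and 100% = reference antagonist with challenge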
# Active calls of the source: *; · = no result given; + = active, no number. Compounds with a hit are over-represented: about 2.8% of the library has one in this group of screens.
SMILES,Measles CPE,NPY-Y1 antag,NPY2 pot ag,NPY-Y1 PAM-ag,Mdm2 ligase inh,NPY Y2 blocker
CCNC(=O)C(Sc1ccccc1)c1ccccc1 (stereo unspecified),30*,3,11,1,-2,1
O=C(C1CCN(Cc2ccc(OCc3ccccc3)cc2)CC1)N1CCCC1,7,8,6,-12,3,7
COC(=O)c1ccc(NC(=O)c2ccc(CN3CCOCC3)cc2)cc1,3,-10,18,-2,-5,2
O=C(CN1CCN(c2ncccn2)CC1)NCc1ccccc1,14,3,-8,-24,103*,0
c1csc(-c2nc3c4ccccc4c4ccccc4c3[nH]2)c1,15,-2,11,18,-2,-3
O=C(CNC(=O)c1cccs1)NCC(=O)OCc1cccc(Cl)c1,+,3,0,18,-3,0
O=S(=O)(c1cccc2cccnc12)N(CCO)CCO,3,1,6,36*,-14,0
O=C(NCCc1ccc2c(c1)OCCO2)c1ccccc1F,1,3,5,-2,-13,1
COc1cccc(-n2c(SCC(=O)N3CCCC3)nc3c([nH]c4ccccc43)c2=O)c1,·,1,-6,-5,·,2
Cc1ccc(OCC(=O)Nc2ccc([N+](=O)[O-])cn2)cc1C,·,25*,-8,-33,·,9
Cn1c(C(=O)NCc2cccs2)cc2oc3ccccc3c21,48*,-1,1,2,-13,4
Cc1cc(C(=O)CN2CCCC2)c(C)n1-c1ccc(Cl)cc1,·,21*,-2,-3,-9,·
O=C(NCC1CCCO1)c1ccc(CSCc2cccc(F)c2)o1 (stereo unspecified),·,10,-8,-22,1,·
COc1ccc(N2CCN(Cc3nc4ccccc4n3C)CC2)cc1,37*,0,-1,-1,6,0
COC(=O)Nc1nc(-c2ccccc2)c(C(=O)c2ccccc2)s1,3,30*,-21,-18,-9,13
COc1ccc([N+](=O)[O-])cc1NC(=S)NC(NC(=O)C(c1ccccc1)c1ccccc1)C(Cl)(Cl)Cl (stereo unspecified),77*,-3,22,10,-3,1
Cc1ccc(C(C)C)c(OCC(O)CN2CC(C)OC(C)C2)c1 (stereo unspecified),15,-10,92*,93*,6,4
Cc1cc(C)n(-c2nnc(C)n2/N=C/c2cc(Br)ccc2OCc2ccccc2)n1,15,7,-15,3,17,32*
Cc1cc(C)cc(-n2c(SCC(=O)Nc3cccc(S(=O)(=O)NC4=NCCCCC4)c3)nc3ccccc3c2=O)c1,9,3,-5,1,-14,4
COc1cc(/C=C(\C#N)c2nc3ccccc3s2)cc([N+](=O)[O-])c1O,·,0,13,17,-19,·
O=C(Nc1ccc2c(c1)OCO2)c1ccc(Cl)s1,54*,-1,6,5,-8,0
Cc1ccc(Cn2ncc3c(N4CCN(Cc5ccc(Cl)cc5)CC4)ncnc32)cc1,1,1,1,1,-12,8
CCCCOc1ccc(C(=O)N2CCCC2C(=O)O)cc1 (stereo unspecified),48*,4,3,9,-3,1
O=C(Nc1ncc2c(n1)-c1ccccc1CC2)c1cccc(Cl)c1,8,34*,-31,-43,-5,25*
Cc1ccc2nc(-c3ccncc3)c(NC3CCCCC3)n2c1,·,-3,10,14,5,·
SMILES,Measles CPE,NPY-Y1 antag,NPY2 pot ag,NPY-Y1 PAM-ag,Mdm2 ligase inh,NPY Y2 blocker
C[C@H](CO)NC(=O)[C@H](C)[C@H]1C[C@]1(C)[C@H](NC(=O)OCc1ccccc1)c1ccccc1,17,-4,5,-10,·,0
CCc1ccc(-c2nc(CSCC(=O)NCc3ccco3)c(C)o2)cc1,·,21*,-8,-3,-13,·
c1ccc2c(c1)CC(N1CCCCC1)c1ccccc1N2 (stereo unspecified),42*,6,5,-14,-2,4
O=C(CSc1nnc(-c2cccs2)o1)c1cccs1,2,8,-5,14,-10,3
CC1CC(=O)c2cnc(NCC3CCCO3)nc2C1 (stereo unspecified),2,-1,8,5,-6,0
CC(=O)/C=C/n1c(=S)oc2ccccc21,1,2,-3,-18,51*,3
CCOc1ccccc1N1CCN(C2=C(NS(=O)(=O)c3cccs3)C(=O)c3ccccc3C2=O)CC1,28,-14,43*,50*,-13,-12
CCN(CC)S(=O)(=O)c1ccc(OC)c(NC(=O)c2cc(=O)[nH]c3ccccc23)c1,·,8,-7,-2,-6,·
CC(C)C(=O)Nc1cccc(C(=O)Nc2nccs2)c1,8,2,-7,-3,6,0
Cc1cc(C(=O)CN2CCCCC2)c(C)n1-c1ccc(F)cc1,1,3,2,-29,-6,5
Cc1[nH][nH]c(=O)c1C(c1ccccc1[N+](=O)[O-])C(C#N)C#N (stereo unspecified),·,4,12,0,-14,·
CCCNCc1cc(OC)c(OCc2ccccc2)cc1Br,·,1,-25,-11,·,·
COc1ccc(Nc2nc(N3CCCCC3)c3ccccc3n2)cc1,10,34*,-2,-44,0,41*
O=[N+]([O-])c1ccc(N=Nc2c(Cl)cc(O)cc2Cl)cc1,·,·,65*,67*,-47,·
Cc1cccc[n+]1CCCCCCCCCC[n+]1ccccc1C,·,0,-3,0,0,·
CC(Cc1ccccc1)NC(=O)/C=C/c1ccc([N+](=O)[O-])cc1 (stereo unspecified),2,0,3,1,-10,0
Cc1ccc(-c2ccc(/C=N\NC(=O)c3cc4c(ccc5ccccc54)o3)o2)cc1[N+](=O)[O-],51*,4,5,12,-12,1
Cc1ccc(Cl)cc1N1CCN(C(c2cccnc2)c2nnnn2C2CCCCC2)CC1 (stereo unspecified),6,-1,7,10,7,1
O=C(CCc1ccccc1)Nc1ccc(NC(=O)c2ccco2)nc1,25*,3,0,17,2,2
COc1ccc(-c2noc(=O)n2Cc2cc(C)ccc2C)cc1,·,5,8,1,10,·
c1cc2c(cnc3cscc32)s1,34*,-5,9,8,-5,4
CC1CCC2C(=O)N(c3ccccc3OC(=O)c3ccccc3F)C(=O)C2C1 (stereo unspecified),·,1,-1,-12,-21,·
Nc1c(C(=O)Nc2ccccc2)c2nc3ccccc3nc2n1-c1ccc(O)cc1,·,·,46*,55*,8,·
CC1(C)CC(=O)C(C=NCCN2CCNC2=O)=C(O)C1,35*,-3,8,-19,12,4
Cc1ccc(-n2nc(C)c(=O)c(-c3ccccc3)c2NC(=O)c2cccs2)cc1,·,·,0,21,-17,·

# Screens: PubChem, several laboratories
